Laboratory results from paper PMC5708124 (Nature microbiology, 2017).
Like-named read-outs stand apart in the source and are kept apart here.

Experiments:
[1] = tested on: PfMDR1 mutant lines versus parental ABS parasites (Dd2-B2, FCB); assay: Drug susceptibility profiling of HHQ-resistant lines in ABS parasites; format: cell-based, Plasmodium falciparum; details: for changes in susceptibility: all three lines: PfMDR1^edF1072L, PfMDR1^selY290F; for fold increased susceptibility compared to wild-type Dd2-B2: GNF-Pf-5668-3C4D2 line (four pfmdr1 copies + F1072L (AB 69%)); for susceptibility in GNF-Pf-5668-3C4D2 compared to PfMDR1^edF1072L: i.e. higher IC50 values
[2] = tested on: 3D7 (drug-sensitive) ABS parasites; assay: Imaging-based asexual blood stage high-throughput assay; format: cell-based, Plasmodium falciparum; details: read-out: ABS IC50; drug-sensitive 3D7, 72 h
In short: (§1)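 Sorbitol-synchronized parasites were seeded at 2% parasitemia and 0.3% Hct and exposed to test compound for 72 h at 37°C in 5% O₂/5% CO₂/90% N₂. Cells were then permeabilized with 0.01% Triton X-100, 0.001% saponin and 5 mM EDTA, and stained with 0.5 μg/mL DAPI for at least 6 h at room temperature in the dark. Confocal imaging used 405 nm excitation. Parasites were counted from spot size and intensity. Two independent cultures.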

[3] = tested on: NITD609-R^Dd2 clone #2 (PfATP4 mutant line); assay: as above; format: cell-based, Plasmodium falciparum; details: read-out: ABS IC50, 72 h
In short: as §1

[4] = tested on: P. berghei ANKA MRA868 GAMs, Anopheles stephensi mosquitoes; assay: In vivo transmission-blocking effect; parameters: species or system P. berghei in CD-1 mice; details: mice given two doses 12 h apart: 100 mg/kg GNF compounds, 30 mg/kg DHA
[5] = tested on: Dd2 (multidrug-resistant) ABS parasites; assay: Imaging-based asexual blood stage high-throughput assay; format: cell-based, Plasmodium falciparum; details: read-out: ABS IC50; multidrug-resistant Dd2, 72 h
[6] = tested on: P. berghei ANKA MRA868 ABS parasites; assay: 4-day Peters test; format: in vivo, P. berghei in CD-1 mice; details: 4 doses, 96 h post infection
In short: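 Female CD-1 mice (5 weeks old, 22–25 g; four per group) were infected intraperitoneally with 1x10⁶ parasites. The test compound was given intraperitoneally at 2, 24, 48 and 72 h after infection, in 20% DMSO in water. Controls were solvent only and DHA at 30 mg/kg. Parasitemia was read by microscopy at 96 h. Groups were randomized and blinded. The 100 mg/kg groups were tested once.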

male GAM exflagellation = assay: Male GAM exflagellation of GAM cultures used for membrane feeding; format: cell-based, Plasmodium falciparum; details: GAM cultures exposed at 3x late-stage IC50
[7] = tested on: NF54^Pfs16 early-stage GAMs; assay: Luciferase-based early-stage gametocyte inhibition assay; format: cell-based, Plasmodium falciparum; details: in words
In short: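 Gametocytes on day 1 of gametocytogenesis were set at 10% parasitemia and 0.5% Hct. They were kept in medium with 50 mM N-acetyl-D-glucosamine, refreshed daily. Compound was added at 0.4% DMSO final. Controls were DMSO (0% inhibition) and 5 μM puromycin (100% inhibition). After 72 h at 37°C in 5% O₂/5% CO₂/90% N₂, Steadylite was added, followed by 60 min lysis at room temperature and a luminescence read. Potency used serial dilutions up to 40 μM, three per log, on two independent occasions.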

[8] = tested on: NF54^Pfs16 late-stage GAMs; assay: Image-based late-stage gametocyte inhibition assay; format: cell-based, Plasmodium falciparum; details: in words
In short: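 Day-8 stage IV gametocytes were MACS-purified and set at 10% parasitemia and 0.1% Hct, with 0.4% DMSO final. They were incubated 72 h at 37°C in 5% O₂/5% CO₂/90% N₂, then stained overnight with MitoTracker Red CM-H₂XRos. Confocal imaging counted viable mature gametocytes per imaged area; 5 μM puromycin was the control. Screening used 2 μM in triplicate. Potency used serial dilutions up to 40 μM, three per log, on two independent occasions.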

[9] = tested on: HEK293 human embryonic kidney cell line; assay: HEK293 cytotoxicity; format: cell-based; details: at 40 μM, 72 h
In short: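 Cells were grown in DMEM with 10% fetal calf serum and seeded at 2,000 cells/well, then left overnight at 37°C in 5% CO₂ to adhere. Test compound was added as a serial dilution with a maximum of 40 μM, at 0.4% DMSO final, for 72 h. Medium was then replaced with serum-free DMEM containing 44 μM resazurin for 4–6 h. Fluorescence was read at 530/595 nm. Two biological replicates.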

[10] = tested on: cultured P. berghei liver-stage parasites; details: cited from earlier work
[11] = tested on: compound-exposed Pf GAMs in Anopheles stephensi mosquitoes; assay: Membrane-feeding assay with A. stephensi mosquitoes; format: in vivo, Plasmodium falciparum; details: for reduction in oocyst density per infected mosquito midgut: GAMs pre-treated at 3x late-stage IC50; for reduction in infection prevalence (percentage of infected mosquitoes): GAMs pre-treated at 3x late-stage IC50, 3 days, then 4 days without compound
In short: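 Day-12 gametocytes were treated 3 days at 1x or 3x their late-stage IC50, with compound refreshed daily, then held 4 days without compound. Controls were 0.25% DMSO and methylene blue at 3x. Stage V cultures (50% Hct, 0.01–0.16% parasitemia) were membrane-fed for 30 min to A. stephensi, kept at 26°C and 78% RH. Midguts were dissected on day 7–8, stained with mercurochrome and oocysts counted blind. Prevalence is the percentage of mosquitoes with at least one oocyst.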

Dd2-B2 late rings = assay: Hb endocytosis by Western blot; format: cell-based, Plasmodium falciparum; details: 5′ the IC50 for 5 h, normalized to DMSO control
In short: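 Sorbitol-synchronized parasites were exposed to test compound at 5x IC50 for 5 h, starting at the late ring stage. Lysates were blotted to nitrocellulose and probed overnight at 4°C with rabbit anti-human Hb (1:5,000) and anti-β-actin (1:2,000). Detection was by ECL. Hb band intensities were normalized to β-actin and compared with untreated controls. Repeated on 3–4 independent occasions.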

[12] = tested on: PfMDR1^selY290F parasites; assay: Heme fractionation assay; format: cell-based, Plasmodium falciparum; details: MQ with increasing concentrations; LMF at 1–2′ IC50
In short: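 Early ring-stage, sorbitol-synchronized parasites were exposed to test compound at 0.1, 0.25, 0.5, 1 and 2x the ABS IC50. Heme species were fractionated and normalized to the number of cells analyzed, counted by flow cytometry of an aliquot. Significance was tested by two-tailed t-tests.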

Dd2-B2 parasites = assay: Heme fractionation assay; format: cell-based, Plasmodium falciparum; details: for heme fractionation effect compared to untreated controls: 0.1 to 2′ IC50
[13] = tested on: female gametes from stage V GAMs; assay: Dual gamete formation assay, female gamete formation; format: cell-based, Plasmodium falciparum; details: for IC50: Plasmodium falciparum, 24 h
[14] = tested on: male gametes from stage V GAMs; assay: Dual gamete formation assay, male gamete formation; format: cell-based, Plasmodium falciparum; details: for IC50: Plasmodium falciparum, 24 h
[15] = PfMDR1^selY290F (GNF-Pf-5660-2B6H1)

CCN(CC)CCCC(C)Nc1ccnc2cc(Cl)ccc12 (stereo not shown) [CQ, chloroquine]
changes in susceptibility ([1]; PfMDR1^edS1075I): no changes

CCCOC(=O)C1=C(C)NC2=C(C(=O)CC(c3ccc(OC)c(OC)c3)C2)C1c1ccccc1F (stereo not shown) [GNF-Pf-5668]
IC50 [2]: < 25 nM
IC50 [3]: < 25 nM
reduction in oocyst burden [4]: No effect
reduction in the number of infected mosquitoes [4]: No effect
IC50 [5]: < 25 nM
reduction of parasitemia compared to vehicle-treated mice ([6]; 70 mg/kg intraperitoneal): 43%
reduction of parasitemia compared to vehicle-treated mice ([6]; 100 mg/kg intraperitoneal): 91%
reduction in male GAM exflagellation rates (male GAM exflagellation): 70%
early-stage gametocytocidal activity [7]: potent
late-stage gametocytocidal activity [8]: potent
inhibition of HEK293 cells [9]: < 50%
activity against liver-stage parasites [10]: inactive
fold increase in IC50 compared to parental Dd2-B2 ([1]; GNF-Pf-5668-selected clone 3C4D2, PfMDR1 F1072L (AB 67%)): 37 fold
reduction in oocyst density per infected mosquito midgut [11]: 95–99%
reduction in infection prevalence (percentage of infected mosquitoes) [11]: 57%

C[C@H]1[C@@H](O)O[C@@H]2O[C@@]3(C)CC[C@H]4[C@H](C)CC[C@@H]1[C@@]24OO3 [DHA, dihydroartemisinin, reference compound]
reduction in oocyst burden [4]: 75%
reduction in the number of infected mosquitoes [4]: 65%
fold increased susceptibility versus Dd2-B2 ([1]; all three mutations (F1072L, S1075I, Y290F)): ~ 1.6 fold

CCNCCCC(C)Nc1ccnc2cc(Cl)ccc12 (stereo not shown) [md-CQ, monodesethyl-CQ]
changes in susceptibility ([1]; PfMDR1^edS1075I): no changes

Clc1ccc2c(N3CCN(CCCN4CCN(c5ccnc6cc(Cl)ccc56)CC4)CC3)ccnc2c1 [piperaquine]
changes in susceptibility ([1]; PfMDR1^edS1075I): no changes

CCNCc1cc(Nc2ccnc3cc(Cl)ccc23)ccc1O [md-ADQ, md-amodiaquine]
changes in susceptibility ([1]; PfMDR1^edS1075I): no changes

OC(c1cc(C(F)(F)F)nc2c(C(F)(F)F)cccc12)C1CCCCN1 (stereo not shown) [MQ, mefloquine]
reduction of Hb levels within parasites (Dd2-B2 late rings): no significant changes
Hz and total heme iron levels [12]: reductions
heme fractionation effect compared to untreated controls (Dd2-B2 parasites): little or no effect
fold decrease in Hz levels (Dd2-B2 parasites; 2′ the IC50): 1.6 fold
fold increased susceptibility compared to wild-type Dd2-B2 [1]: 1.4 fold
fold higher susceptibility versus Dd2-B2 ([1]; PfMDR1^edF1072L): 3.6 fold
fold increased susceptibility versus Dd2-B2 ([1]; PfMDR1^edS1075I): 1.4 fold
fold higher susceptibility versus Dd2-B2 [1, 15]: 2.0 fold
susceptibility in GNF-Pf-5668-3C4D2 compared to PfMDR1^edF1072L [1]: decreased susceptibility

C=C[C@H]1C[N@@]2CC[C@H]1C[C@H]2[C@H](O)c1ccnc2ccc(OC)cc12 [QN, quinine]
fold increased susceptibility compared to wild-type Dd2-B2 [1]: 1.7 fold
fold higher susceptibility versus Dd2-B2 ([1]; PfMDR1^edF1072L): 3.6 fold
fold increased susceptibility versus Dd2-B2 ([1]; PfMDR1^edS1075I): 5.1 fold
fold higher susceptibility versus Dd2-B2 [1, 15]: 3.7 fold
susceptibility in GNF-Pf-5668-3C4D2 compared to PfMDR1^edF1072L [1]: decreased susceptibility

CC1(C)N=C(N)N=C(N)N1OCCCOc1cc(Cl)c(Cl)cc1Cl [WR99210]
reduction of Hb levels within parasites (Dd2-B2 late rings): no significant changes

CN(C)c1ccc2nc3ccc(=[N+](C)C)cc-3sc2c1 [Methylene Blue, methylene blue]
IC50 ([13]; read-out: Mean IC50 (lower 95% CI - upper 95% CI) Female carry-over): 162 nM
IC50 ([13]; read-out: Mean IC50 (lower 95% CI - upper 95% CI) Female wash-out): 846 nM
transmission-blocking activity ([11]; positive control at 3′ the GAM IC50, in words): maximal
IC50 ([14]; read-out: Mean IC50 (lower 95% CI - upper 95% CI) Male carry-over): 61.5 nM
IC50 ([14]; read-out: Mean IC50 (lower 95% CI - upper 95% CI) Male wash-out): 147 nM

ferroquine
changes in susceptibility ([1]; PfMDR1^edS1075I): no changes

CC(C)(C)c1ccc(O)c(CNC2CCCCC2)c1 [GNF-Pf-5310]
IC50 [2]: < 25 nM
IC50 [3]: < 25 nM
IC50 [5]: < 25 nM
reduction in male GAM exflagellation rates (male GAM exflagellation): no effect
early-stage gametocytocidal activity [7]: potent
late-stage gametocytocidal activity [8]: potent
inhibition of HEK293 cells [9]: < 50%
activity on female gamete formation ([13]; in words): no activity
reduction in oocyst density per infected mosquito midgut [11]: 73%
reduction in infection prevalence (percentage of infected mosquitoes) [11]: no reduction
activity on male gametes / exflagellation ([14]; in words): no activity

CCCCN(CCCC)CC(O)c1cc(Cl)cc2c1-c1ccc(Cl)cc1/C2=C/c1ccc(Cl)cc1 (stereo not shown) [LMF, Lumefantrine]
reduction of Hb levels within parasites (Dd2-B2 late rings): no significant changes
Hz and total heme iron levels [12]: reduction
heme fractionation effect compared to untreated controls (Dd2-B2 parasites): little or no effect
fold higher susceptibility versus Dd2-B2 ([1]; PfMDR1^edF1072L): 3.1 fold
fold increased susceptibility versus Dd2-B2 ([1]; PfMDR1^edS1075I): unchanged
fold higher susceptibility versus Dd2-B2 [1, 15]: 1.9 fold
susceptibility in GNF-Pf-5668-3C4D2 compared to PfMDR1^edF1072L [1]: decreased susceptibility

COc1ccc(C2CC(=O)C3=C(C2)NC(C)=C(C(=O)OC(C)C)C3c2ccccc2C)cc1OC (stereo not shown) [GNF-Pf-5640]
IC50 [2]: < 25 nM
IC50 [3]: < 25 nM
IC50 [5]: < 25 nM
early-stage gametocytocidal activity [7]: potent
late-stage gametocytocidal activity [8]: potent
inhibition of HEK293 cells [9]: < 50%
activity against liver-stage parasites [10]: inactive
fold increase in IC50 compared to parental Dd2-B2 ([1]; GNF-Pf-5640-selected clone 2C4C3, PfMDR1 S1075I): 77 fold
fold increase in IC50 compared to parental Dd2-B2 ([1]; GNF-Pf-5640-selected clone 3H9C7, PfMDR1 Y290F): 79 fold
